Data: ChEMBL document CHEMBL4184239, “Therapeutic effects of isothiocyanate prodrugs on rheumatoid arthritis” (Bioorg Med Chem Lett, 2018)
Calls of active or inactive are those of the source. The rule behind the calls is not given here.

Tests used:
in vivo = conditions: rat
clinical = conditions: human, in vivo
[1] = Stability in HEPES buffer at pH 4.4 measured within 24 hrs by HPLC method; assay type: physicochemical; conditions: pH 4.4, 24 h
How it was run: (§1)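 Prodrug incubated in HEPES buffer at pH 4.4 or pH 7.4; concentrations of prodrug and released isothiocyanate followed over time (up to 24 h and beyond) to build concentration–time curves.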

[2] = Prodrug conversion in mouse plasma assessed as formation of 1-isothiocyanato-4-(methylsulfinyl)butane measured after 24 hrs by HPLC method; assay type: ADME, cell-free
Danio rerio [3] = organism: Danio rerio; assay: Anti-inflammatory activity in EGFP transgenic Zebrafish model of neutrophil inflammation assessed as reduction in number of neutrophil migration at 5 ug/ml incubated for 3 hrs by stereofluorescence microscopy; assay type: functional, organism-based
How it was run: (§2)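 72 h post-fertilization EGFP transgenic zebrafish, 24 larvae split into 4 groups (vehicle control, reference, two test articles); compound added to culture wells for 3 h; migrating neutrophils counted; P vs control by statistical comparison.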

[4] = Half life in mouse plasma by HPLC method; assay type: ADME, cell-free
[5] = Prodrug conversion in mouse plasma assessed as Tmax for formation of 1-isothiocyanato-4-(methylsulfinyl)butane measured after 24 hrs by HPLC method; assay type: ADME, cell-free
[6] = Stability in mouse plasma assessed as time duration for complete drug degradation by HPLC method; assay type: ADME, cell-free
Danio rerio [7] = organism: Danio rerio; assay: Anti-inflammatory activity in EGFP transgenic Zebrafish model of neutrophil inflammation assessed as reduction in number of neutrophil migration at 30 ug/ml incubated for 3 hrs by stereofluorescence microscopy; assay type: functional, organism-based
How it was run: as §2

[8] = Drug level in mouse plasma treated with 2-(2-(2-(dimethylamino)ethoxy)ethoxy)ethyl 4-(1-phenyl-1H-tetrazol-5-ylthio)butylcarbamodithioate assessed as active compound formation measured after 24 hrs by HPLC method; assay type: ADME, cell-free
[9] = Drug level in HEPES buffer at pH 7.4 treated with 2-(2-(2-(dimethylamino)ethoxy)ethoxy)ethyl 4-(1-phenyl-1H-tetrazol-5-ylthio)butylcarbamodithioate assessed as active compound formation measured at 2 hrs by HPLC method; assay type: physicochemical; conditions: pH 7.4, 2 h
How it was run: as §1

[10] = Drug level in HEPES buffer at pH 7.4 treated with 2-(2-(2-(dimethylamino)ethoxy)ethoxy)ethyl 4-(1-phenyl-1H-tetrazol-5-ylthio)butylcarbamodithioate assessed as active compound formation measured during 2 to 30 hrs by HPLC method; assay type: physicochemical
How it was run: as §1

Rattus norvegicus [11] = assay: Anti-inflammatory activity in Wistar rat model of Freund's complete adjuvant-induced rheumatoid arthritis model assessed as reduction in paw swelling at 10 to 40 mg/kg, po dosed every day from day 16 after initial inflammation; assay type: functional, organism-based
How it was run: (§3)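 Wistar rats with Freund's complete adjuvant-induced arthritis, 30 randomized into 5 groups; oral daily dosing from day 16 after initial inflammation, reference 1 mg/kg, test 10, 20, 40 mg/kg; paw swelling degree tracked over days; P < .05 vs model group.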

Danio rerio [12] = organism: Danio rerio; assay: Anti-inflammatory activity in EGFP transgenic Zebrafish model of neutrophil inflammation assessed as reduction in number of neutrophil migration at 0.5 ug/ml incubated for 3 hrs by stereofluorescence microscopy; assay type: functional, organism-based
How it was run: as §2

Rattus norvegicus [13] = assay: Anti-inflammatory activity in Wistar rat model of Freund's complete adjuvant-induced rheumatoid arthritis model assessed as reduction in paw swelling at 10 to 20 mg/kg, po dosed every day from day 16 after initial inflammation and measured after 10 days; assay type: functional, organism-based
How it was run: as §3

Rattus norvegicus [14] = assay: Anti-inflammatory activity in Wistar rat model of Freund's complete adjuvant-induced rheumatoid arthritis model assessed as reduction in paw swelling at 10 mg/kg, po dosed every day from day 16 after initial inflammation and measured after 10 days; assay type: functional, organism-based
How it was run: as §3

Mus musculus [15] = assay: Toxicity in Kunming white mouse assessed as effect on body weight at 200 mg/kg, po dosed everyday for 5 weeks measured from day 30 onwards; assay type: organism-based; conditions: in vivo, 840 h
How it was run: (§4)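 Mice were dosed orally once daily at 200 mg/kg for 5 weeks alongside an untreated control group. Survival and body weight were recorded over the dosing period and compared with controls.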

Rattus norvegicus [16] = assay: Anti-inflammatory activity in Sprague-Dawley rat model of carrageenan-induced paw edema assessed as reduction in hind paw volume at 10 to 50 mg/kg, po dosed for 2 times at 6 hrs after carrageenan injection measured after 8 to 10 hrs; assay type: functional, organism-based; conditions: in the assay text read “at 2 and 6 hrs” for “at 6 hrs”
How it was run: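 Sprague-Dawley rats, 30 randomized into 5 groups (6 per group); oral dosing twice, at 2 h and 6 h after finishing carrageenan injection into paw; reference 5 mg/kg, test 10, 20, 50 mg/kg; swelling followed over time (to 10 h); significance vs model group.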

Danio rerio [17] = organism: Danio rerio; assay: Potency index, ratio of dexamethasone to test compound anti-inflammatory activity in EGFP transgenic Zebrafish model of neutrophil inflammation assessed as reduction in number of neutrophil migration incubated for 3 hrs by stereofluorescence microscopy; assay type: functional
Mus musculus [18] = assay: Toxicity in Kunming white mouse assessed as survival at 200 mg/kg, po dosed everyday for 5 weeks; assay type: organism-based; conditions: in vivo, 840 h
How it was run: as §4

Rattus norvegicus [19] = assay: Toxicity in Wistar rat model of Freund's complete adjuvant-induced rheumatoid arthritis model assessed as increase in body weight at 40 mg/kg, po dosed every day from day 16 after initial inflammation (reference value: 84.6 g); assay type: organism-based; conditions: in vivo
[20] = Prodrug conversion in mouse plasma assessed as Tmax for formation of 5-(4-isothiocyanatobutylthio)-1-phenyl-1H-tetrazole measured after 24 hrs by HPLC method; assay type: ADME, cell-free
[21] = Prodrug conversion in mouse plasma assessed as formation of 5-(4-isothiocyanatobutylthio)-1-phenyl-1H-tetrazole measured after 24 hrs by HPLC method; assay type: ADME, cell-free
Rattus norvegicus [22] = assay: Toxicity in Wistar rat model of Freund's complete adjuvant-induced rheumatoid arthritis model assessed as increase in body weight at 10 mg/kg, po dosed every day from day 16 after initial inflammation (reference value: 84.6 g); assay type: organism-based; conditions: in vivo
Rattus norvegicus [23] = assay: Toxicity in Wistar rat model of Freund's complete adjuvant-induced rheumatoid arthritis model assessed as increase in body weight at 20 mg/kg, po dosed every day from day 16 after initial inflammation (reference value: 84.6 g); assay type: organism-based; conditions: in vivo
Rattus norvegicus [24] = assay: Anti-inflammatory activity in Wistar rat model of Freund's complete adjuvant-induced rheumatoid arthritis model assessed as reduction in paw swelling at 1 mg/kg, po dosed every day from day 16 after initial inflammation and measured after 10 days; assay type: functional, organism-based
How it was run: as §3

Rattus norvegicus [25] = assay: Anti-inflammatory activity in Wistar rat model of Freund's complete adjuvant-induced rheumatoid arthritis model assessed as reduction in paw swelling at 1 mg/kg, po dosed every day from day 16 after initial inflammation; assay type: functional, organism-based
How it was run: as §3

`C[S+]([O-])CCCCN=C=S` (stereo not given) [SULFORAPHANE] gave a half-life (in vivo) of 2.2 h and a half-life (clinical) of 1.77 h.

In the case of `CN(C)CCOCCOCCSC(=S)NCCCC[S+](C)[O-]` (stereo not given), the Stability [1] is reported as “Stable”, the Drug metabolism [2] is reported as “Metabolite_Detected” and the Activity (Danio rerio [3]) is reported as “Active”. For the same molecule, the half-life [4] was 6 h, the Tmax [5] was 2 h and the Time [6] was 24 h.

With `C[C@@H]1C[C@H]2[C@@H]3CCC4=CC(=O)C=C[C@]4(C)[C@@]3(F)[C@@H](O)C[C@]2(C)[C@@]1(O)C(=O)CO` the Activity (Danio rerio [7]) was “Active”.

In the case of `S=C=NCCCCSc1nnnn1-c1ccccc1`, the Drug uptake [8] is reported as “Active”, the Drug uptake [9] is reported as “Active” and the Drug uptake [10] is reported as “Active”.

For `CN(C)CCOCCOCCSC(=S)NCCCCSc1nnnn1-c1ccccc1`, the Activity (Rattus norvegicus [11]) was “Active”, the Stability [1] was “Stable” and the Activity (Danio rerio [12]) was “Active”. For the same molecule, the half-life [4] was 6 h, the Activity (Rattus norvegicus [13]) was “Active” and the Activity (Rattus norvegicus [14]) was “Active”. The Activity (Mus musculus [15]) was “Non-Toxic”, the Activity (Rattus norvegicus [16]) was “Active” and the Ratio (Danio rerio [17]) was 300. For the same molecule, the Activity (Mus musculus [18]) was “Non-Toxic”, the Activity (Rattus norvegicus [19]) was 58.2 g and the Tmax [20] was 2 h. For the same molecule, the Drug metabolism [21] was “Metabolite_Detected”, the Activity (Rattus norvegicus [22]) was 80.8 g and the Time [6] was 10 h. The Activity (Rattus norvegicus [23]) was 70.8 g.

With `CN(Cc1cnc2nc(N)nc(N)c2n1)c1ccc(C(=O)N[C@@H](CCC(=O)O)C(=O)O)cc1` the Activity (Rattus norvegicus [24]) was “Active” and the Activity (Rattus norvegicus [25]) was “Active”.
